Source: publication PMC4591930 (Angewandte Chemie (International ed. in English), 2015)
Where a SMILES comes first, the peptide text is derived from it. [ ]: non-standard residue; d: D form. The star is where a group is joined. FITC = O=C1OC2(c3ccc(O)cc3Oc3cc(O)ccc32)c2ccc(NC(=S)*)cc21; Phe(4-F) = N[C@@H](Cc1ccc(F)cc1)C(=O)O; d2Nal = N[C@H](Cc1ccc2ccccc2c1)C(=O)O; dNle = CCCC[C@@H](N)C(=O)O

Key:
lung cancer cells [1] = experiment: Cell permeability of hits; type: cell-based, human; settings: qualitative
Procedure, shortened: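 A549 lung cancer cells given 5 μM FITC-labelled test compound for 30 min. Uptake viewed live by confocal microscopy with DRAQ5 nuclear counterstain. Total cell-associated fluorescence measured by flow cytometry against untreated control cells.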

caspase-3 activity = experiment: Caspase-3 activity in H1299 cells; type: cell-based, human; settings: 10 μM, 3 h
phosphorylation of MEK = experiment: EGF-stimulated MEK phosphorylation in H1299 cells; type: cell-based, human
Procedure, shortened: (§1)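 H1299 cells exposed to a range of test compound concentrations for 10 min, then stimulated with EGF (50 ng/ml) for 5 min before lysis. Phospho-Akt (Thr308) and phospho-MEK detected by immunoblot, with total Akt and MEK blotted alongside.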

Ras-B-Raf interaction = experiment: Ras-B-Raf co-immunoprecipitation in H358 cells; type: cell-based, human; settings: anti-Ras precipitation, anti-B-Raf immunoblot
Procedure, shortened: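 H358 lung cancer cells treated with increasing test compound concentrations. Lysates immunoprecipitated with anti-Ras antibody and co-precipitated B-Raf detected by anti-B-Raf immunoblot. Whole-cell lysate blotted alongside.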

[2] = tested on: phosphorylation of Akt at Thr308; experiment: EGF-stimulated Akt Thr308 phosphorylation in H1299 cells; type: cell-based, human
Procedure, shortened: as §1

H1299 cells = experiment: Annexin-FITC / propidium iodide flow cytometry of treated H1299 cells; type: cell-based, human; settings: 10 μM, 3 h
Ras-Raf interaction = Ras-Raf interaction (Homo sapiens, UniProt P01116, G12V); experiment: Homogeneous time-resolved fluorescence; type: binding; settings: Gln-8 replaced with L- or D-arginine, versus 9A1-4
K-Ras = K-Ras (Homo sapiens, UniProt P01116, G12V); experiment: Fluorescence anisotropy; type: binding; settings: fluorescence anisotropy in solution
lung cancer cells [3] = experiment: Anti-proliferative activity against lung cancer cells; type: cell-based, human; settings: qualitative
A549 lung cancer cells = experiment: Flow cytometry of cellular uptake of FITC-labeled peptides; type: cell-based, human; settings: 5 μM, 30 min
[4] = target: panel of five arbitrarily selected control proteins; experiment: FA binding to control proteins

Chain of Ras-Raf interaction (P01116 1-188 isoform P01116-2 G12V): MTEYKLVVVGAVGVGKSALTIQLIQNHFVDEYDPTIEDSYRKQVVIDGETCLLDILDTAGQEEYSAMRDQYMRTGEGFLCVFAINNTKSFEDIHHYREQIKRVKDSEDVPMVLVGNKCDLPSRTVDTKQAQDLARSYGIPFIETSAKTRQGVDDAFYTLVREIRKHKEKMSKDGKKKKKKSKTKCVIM
Chain of K-Ras (P01116 1-188 isoform P01116-2 G12V): as above

SMILES: CCCC[C@H]1NC(=O)[C@H]([C@@H](C)O)NC(=O)[C@@H](C)NC(=O)[C@H](CCCNC(=N)N)NC(=O)[C@H](CCCNC(=N)N)NC(=O)[C@H](CCCNC(=N)N)NC(=O)[C@@H](Cc2ccc3ccccc3c2)NC(=O)[C@H](CCCNC(=N)N)NC(=O)[C@H](Cc2ccc(F)cc2)NC(=O)[C@H](Cc2c[nH]c3ccccc23)NC(=O)[C@H](CCC(N)=O)NC1=O [9A5] (cyclo(QW[Phe(4-F)]R[d2Nal]RRR[dA]T[dNle]))
- cell permeability (lung cancer cells [1]): improved cell permeability
- fold increase in caspase-3 activity (caspase-3 activity): 2.3 fold
- concentration abolishing MEK phosphorylation (phosphorylation of MEK; H1299 cells): ≥ 12 µM
- exposure time at which dephosphorylation of MEK was largely complete (phosphorylation of MEK; time-course experiment): 10 min
- inhibition of Ras-B-Raf interaction in cells (Ras-B-Raf interaction): dose-dependently inhibited
- concentration abolishing Akt Thr308 phosphorylation ([2]; H1299 cells): ≥ 12 µM
- exposure time at which dephosphorylation of Akt was largely complete ([2]; time-course experiment): 10 min
- annexin-FITC and propidium iodide staining (H1299 cells): positive
- fold higher affinity for K-Ras (Ras-Raf interaction): ~ 4 fold

SMILES: CCCC[C@H]1NC(=O)[C@H]([C@@H](C)O)NC(=O)[C@@H](C)NC(=O)[C@@H](CCCNC(=N)N)NC(=O)[C@H](CCCNC(=N)N)NC(=O)[C@H](CCCNC(=N)N)NC(=O)[C@@H](Cc2ccc3ccccc3c2)NC(=O)[C@H](CCCNC(=N)N)NC(=O)[C@H](Cc2ccc(F)cc2)NC(=O)[C@H](Cc2c[nH]c3ccccc23)NC(=O)[C@H](CCC(N)=O)NC1=O [9A6] (cyclo(QW[Phe(4-F)]R[d2Nal]RR[dR][dA]T[dNle]))
- cell permeability (lung cancer cells [1]): improved cell permeability
- fold higher affinity for K-Ras (Ras-Raf interaction): ~ 4 fold

SMILES: CCCC[C@H]1NC(=O)[C@H]([C@@H](C)O)NC(=O)[C@@H](C)NC(=O)[C@H](CCC(N)=O)NC(=O)[C@H](CCCNC(=N)N)NC(=O)[C@H](CCCNC(=N)N)NC(=O)[C@@H](Cc2ccc3ccccc3c2)NC(=O)[C@H](CCCNC(=N)N)NC(=O)[C@H](Cc2ccc(F)cc2)NC(=O)[C@H](Cc2c[nH]c3ccccc23)NC(=O)[C@@H](CO)NC1=O [9A] (cyclo([dS]W[Phe(4-F)]R[d2Nal]RRQ[dA]T[dNle]))
- cell permeability (lung cancer cells [1]): cell permeable
- binding to K-Ras (K-Ras): strong binding
- anti-proliferative activity (lung cancer cells [3]): weak anti-proliferative activity

SMILES: CCCC[C@H]1NC(=O)[C@H]([C@@H](C)O)NC(=O)[C@@H](C)NC(=O)[C@H](CCCNC(=N)N)NC(=O)[C@H](CCCNC(=N)N)NC(=O)[C@H](CCCCNC(=S)Nc2ccc3c(c2)C(=O)OC32c3ccc(O)cc3Oc3cc(O)ccc32)NC(=O)[C@@H](Cc2ccc3ccccc3c2)NC(=O)[C@H](CCCNC(=N)N)NC(=O)[C@H](Cc2ccc(F)cc2)NC(=O)[C@H](Cc2c[nH]c3ccccc23)NC(=O)[C@H](CCC(N)=O)NC1=O [FITC-9A5] (cyclo(QW[Phe(4-F)]R[d2Nal]K(FITC)RR[dA]T[dNle]))
- fold more efficient cell entry than FITC-9A54 (A549 lung cancer cells): ~ 5 fold
- Kd [4]: ≥ 30 µM
